According to ChEMBL document CHEMBL1932928, “II. Novel HCV NS5B polymerase inhibitors: discovery of indole C2 acyl sulfonamides” (Bioorg Med Chem Lett, 2012):

What was measured:
Hepatitis C virus = test: Antiviral activity against HCV 1b con1 assessed as inhibition of viral RNA replication after 3 days by RT-PCR analysis; type: functional, organism-based, Hepacivirus hominis; conditions: Con1, 72 h
In short: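 Genotype 1b-Con1 replicon cells were seeded at 5000/well one day before dosing. Inhibitor was added at 0.5% final DMSO in medium with 5% FBS, and cells were harvested after 3 days. Replicon RNA was quantified by Taqman real-time RT-PCR normalized to GAPDH RNA. EC50 came from 10 serial twofold dilutions in duplicate.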

[1] = Inhibition of HCV NS5B Cdelta21 RNA polymerase activity assessed as incorporation of [33P]-CTP into heteropolymer RNA template after 150 mins; design: species or system Hepacivirus hominis
In short: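 Radiolabeled nucleotide incorporation using 30 nM NS5B (Δ21) with 100 nM heteropolymer RNA template and 0.25 mM trinucleotide initiator. Buffer: 20 mM HEPES pH 7.3, 7.5 mM DTT, 20 units/mL RNasin, 10 mM MgCl₂, 60 mM NaCl, BSA, GTP/ATP/UTP, [³³P]-CTP with 20 nM CTP. Run 150 min at room temperature, EDTA-stopped, filter-washed, incorporated label counted. IC50 from 10 twofold dilutions in duplicate.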

| Structure (SMILES) | EC50 (Hepatitis C virus) | IC50 [1] |
| --- | --- | --- |
| Nc1cc(Cn2c(C(=O)NS(=O)(=O)c3ccc(O)cc3)c(-c3ccc[nH]c3=O)c3cc(Cl)ccc32)ccn1 | 100 nM | 24 nM |
| N#Cc1c(-c2ccc[nH]c2=O)c2cc(Cl)ccc2n1Cc1ccnc(N)c1 | 8300 nM | > 20000 nM |
| CCOC(=O)c1c(-c2ccc[nH]c2=O)c2cc(Cl)ccc2n1Cc1ccnc(N)c1 |  | > 20000 nM |
| CS(=O)(=O)NC(=O)c1c(-c2ccc[nH]c2=O)c2cc(Cl)ccc2n1Cc1ccnc(N)c1 | 300 nM | 18 nM |
| Nc1cc(Cn2c(CC(=O)O)c(-c3ccc[nH]c3=O)c3cc(Cl)ccc32)ccn1 |  | 7000 nM |
| CS(=O)(=O)NC(=O)Cc1c(-c2ccc[nH]c2=O)c2cc(Cl)ccc2n1Cc1ccnc(N)c1 |  | 2200 nM |
| CS(=O)(=O)NCc1c(-c2ccc[nH]c2=O)c2cc(Cl)ccc2n1Cc1ccnc(N)c1 |  | > 20000 nM |
| Nc1cc(Cn2c(C(=O)NS(N)(=O)=O)c(-c3ccc[nH]c3=O)c3cc(Cl)ccc32)ccn1 | 2200 nM | 29 nM |
| Nc1cc(Cn2c(C3=NS(=O)(=O)c4ccccc4N3)c(-c3ccc[nH]c3=O)c3cc(Cl)ccc32)ccn1 | 600 nM | 12 nM |
| CS(=O)(=O)NC(=O)c1c(-c2ccc[nH]c2=O)c2cc(Cl)ccc2n1Cc1ccccc1F | 230 nM | 33 nM |
| CS(=O)(=O)NC(=O)c1c(-c2ccc[nH]c2=O)c2cc(Cl)ccc2n1Cc1ccc(F)cc1F | 2200 nM | 41 nM |
| CCNS(=O)(=O)c1c(-c2ccc[nH]c2=O)c2cc(Cl)ccc2n1Cc1ccc(F)cc1F |  | 3000 nM |
| NS(=O)(=O)c1c(-c2ccc[nH]c2=O)c2cc(Cl)ccc2n1Cc1ccc(F)cc1F |  | 2700 nM |
| O=c1[nH]cccc1-c1c(-c2nc3ccccc3[nH]2)n(Cc2ccc(F)cc2F)c2ccc(Cl)cc12 | 8000 nM | 570 nM |
| CS(=O)(=O)NC(=O)c1c(-c2c[nH]c(=O)[nH]c2=O)c2cc(Cl)ccc2n1Cc1ccnc(N)c1 | 3000 nM | 27 nM |
| CS(=O)(=O)NC(=O)c1c(-c2ccc[nH]c2=O)c2cc(C(F)(F)F)ccc2n1Cc1ccccc1F | 120 nM | 6 nM |
| CS(=O)(=O)NC(=O)c1c(-n2c(=O)[nH]c3cscc3c2=O)c2cc(C(F)(F)F)ccc2n1Cc1ccccc1F | 700 nM | 15 nM |
| CCS(=O)(=O)NC(=O)c1c(-c2ccc[nH]c2=O)c2cc(Cl)ccc2n1Cc1ccnc(N)c1 | 600 nM | 18 nM |
| CC(C)(C)S(=O)(=O)NC(=O)c1c(-c2ccc[nH]c2=O)c2cc(Cl)ccc2n1Cc1ccnc(N)c1 | 1000 nM | 31 nM |
| Nc1cc(Cn2c(C(=O)NS(=O)(=O)c3ccccc3)c(-c3ccc[nH]c3=O)c3cc(Cl)ccc32)ccn1 | 400 nM | 16 nM |
| Nc1cc(Cn2c(C(=O)NS(=O)(=O)Cc3ccccc3)c(-c3ccc[nH]c3=O)c3cc(Cl)ccc32)ccn1 | 1200 nM | 24 nM |
| O=C(NS(=O)(=O)C1CC1)c1c(-c2ccc[nH]c2=O)c2cc(Cl)ccc2n1Cc1ccccc1F | 270 nM | 5 nM |

| Structure (SMILES) | EC50 (Hepatitis C virus) | IC50 [1] |
| --- | --- | --- |
| CC(C)S(=O)(=O)NC(=O)c1c(-c2ccc[nH]c2=O)c2cc(Cl)ccc2n1Cc1ccccc1F | 400 nM | 13 nM |
| O=C(NS(=O)(=O)C1CCCC1)c1c(-c2ccc[nH]c2=O)c2cc(Cl)ccc2n1Cc1ccccc1F | 1400 nM | 28 nM |
| O=C(NS(=O)(=O)CCCCl)c1c(-c2ccc[nH]c2=O)c2cc(Cl)ccc2n1Cc1ccccc1F | 2800 nM | 8 nM |
| CS(=O)(=O)NCCS(=O)(=O)NC(=O)c1c(-c2ccc[nH]c2=O)c2cc(Cl)ccc2n1Cc1ccccc1F | 470 nM | 5 nM |
| COc1ccc(S(=O)(=O)NC(=O)c2c(-c3ccc[nH]c3=O)c3cc(Cl)ccc3n2Cc2ccnc(N)c2)cc1 | 500 nM | 22 nM |
| Cc1ccc(S(=O)(=O)NC(=O)c2c(-c3ccc[nH]c3=O)c3cc(Cl)ccc3n2Cc2ccnc(N)c2)cc1 | 600 nM | 19 nM |
| Nc1cc(Cn2c(C(=O)NS(=O)(=O)c3ccccc3F)c(-c3ccc[nH]c3=O)c3cc(Cl)ccc32)ccn1 | 800 nM | 31 nM |
| Nc1cc(Cn2c(C(=O)NS(=O)(=O)c3cccc(Cl)c3)c(-c3ccc[nH]c3=O)c3cc(Cl)ccc32)ccn1 | 1500 nM | 43 nM |
| Nc1cc(Cn2c(C(=O)NS(=O)(=O)c3cc(F)ccc3F)c(-c3ccc[nH]c3=O)c3cc(Cl)ccc32)ccn1 | 700 nM | 28 nM |
| Nc1cc(Cn2c(C(=O)NS(=O)(=O)c3cc(F)cc(F)c3)c(-c3ccc[nH]c3=O)c3cc(Cl)ccc32)ccn1 | 700 nM | 26 nM |
| Nc1cc(Cn2c(C(=O)NS(=O)(=O)c3ccc(F)cc3F)c(-c3ccc[nH]c3=O)c3cc(Cl)ccc32)ccn1 | 1600 nM | 49 nM |
| Cc1cc(F)ccc1S(=O)(=O)NC(=O)c1c(-c2ccc[nH]c2=O)c2cc(Cl)ccc2n1Cc1ccnc(N)c1 | 1900 nM | 34 nM |
| Nc1cc(Cn2c(C(=O)NS(=O)(=O)c3ccccc3N)c(-c3ccc[nH]c3=O)c3cc(Cl)ccc32)ccn1 | 1700 nM | 28 nM |
| Nc1cccc(S(=O)(=O)NC(=O)c2c(-c3ccc[nH]c3=O)c3cc(Cl)ccc3n2Cc2ccnc(N)c2)c1 | 1000 nM | 36 nM |
| Nc1ccc(S(=O)(=O)NC(=O)c2c(-c3ccc[nH]c3=O)c3cc(Cl)ccc3n2Cc2ccnc(N)c2)cc1 | 400 nM | 35 nM |
| N#Cc1ccc(S(=O)(=O)NC(=O)c2c(-c3ccc[nH]c3=O)c3cc(Cl)ccc3n2Cc2ccnc(N)c2)cc1 | 1700 nM | 36 nM |
| COC(=O)c1ccc(S(=O)(=O)NC(=O)c2c(-c3ccc[nH]c3=O)c3cc(Cl)ccc3n2Cc2ccnc(N)c2)cc1 | 1100 nM | 32 nM |
| COC(=O)c1cccc(S(=O)(=O)NC(=O)c2c(-c3ccc[nH]c3=O)c3cc(Cl)ccc3n2Cc2ccnc(N)c2)c1 | 300 nM | 27 nM |
| Nc1cc(Cn2c(C(=O)NS(=O)(=O)c3cccc(S(N)(=O)=O)c3)c(-c3ccc[nH]c3=O)c3cc(Cl)ccc32)ccn1 | 1900 nM | 34 nM |
| CS(=O)(=O)Nc1cccc(S(=O)(=O)NC(=O)c2c(-c3ccc[nH]c3=O)c3cc(Cl)ccc3n2Cc2ccnc(N)c2)c1 | 11 nM |  |
| CS(=O)(=O)Nc1ccc(S(=O)(=O)NC(=O)c2c(-c3ccc[nH]c3=O)c3cc(Cl)ccc3n2Cc2ccnc(N)c2)cc1 | 500 nM | 20 nM |
| CS(=O)(=O)Nc1cccc(S(=O)(=O)NC(=O)c2c(-c3ccc[nH]c3=O)c3cc(Cl)ccc3n2Cc2ccccc2F)c1 | 20 nM | 18 nM |
